Source: PubChem BioAssay (several laboratories)
TDP2 absorb: blocks human TDP2 phosphodiesterase activity; O95551; recombinant TDP2, T5PNP hydrolysis, p-nitrophenol absorbance 415 nm; inhibition, % at 12.8 µM; 370,000 tested, 0.34% active;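 active means inhibition above the mean of all tested compounds plus 3 SD, set per campaign, cut at about 25% in these data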;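 further: 0% = DMSO with enzyme and 100% = buffer with substrate but no TDP2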
Target sequence (O95551 whole entry, looked up): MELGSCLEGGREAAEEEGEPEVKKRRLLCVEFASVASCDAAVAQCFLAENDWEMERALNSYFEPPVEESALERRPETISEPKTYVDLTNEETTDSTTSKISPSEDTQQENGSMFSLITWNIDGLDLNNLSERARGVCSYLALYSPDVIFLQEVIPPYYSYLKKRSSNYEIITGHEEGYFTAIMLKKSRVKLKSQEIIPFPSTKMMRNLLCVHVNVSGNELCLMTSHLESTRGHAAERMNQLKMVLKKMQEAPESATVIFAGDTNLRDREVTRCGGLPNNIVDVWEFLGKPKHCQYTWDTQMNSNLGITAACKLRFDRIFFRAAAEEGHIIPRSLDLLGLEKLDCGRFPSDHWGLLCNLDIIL
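System – recombinant human TDP2 · Quantity – TDP2 enzyme at 120 nM final · Doses – single concentration, 12.8 µM nominal, with 1% DMSO · Incubation – 2 h at 37 °C · Measured by – epi absorbance of p-nitrophenol freed from T5PNP by hydrolysis · Read-out – % inhibition relative to enzyme-containing and enzyme-free wells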
ARFGAP1 inhibitor: inhibitors of rat ARFGAP1; Arfgap1-stimulated ARF1 GTP hydrolysis, GDP FP detection; 360,000 tested, 0.26% active; AID 651572; inhibition, % at 16.5 µM; Q62848;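 active means inhibition above a per-plate limit, mean inhibition of low control wells plus 3 SD, cut at about 25% in these data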;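 further: 0% = DMSO wells with enzyme and 100% = wells lacking Arfgap1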
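material = rat Arfgap1 catalytic domain, aa 1-136 | also added = human ARF1(Δ1-17)-GTP substrate | compound dosing = one concentration, 16.5 µM, DMSO 1.26% | times = GTP hydrolysis reaction 2 h at 25 °C | measured by = FP, GDP Alexa 633 tracer displaced from anti-GDP antibody, 620/688 nm | evaluation = percent inhibition of Arfgap1-stimulated GTP hydrolysis | replication = single well per compound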
ASAP1 inh: ASAP1 ArfGAP inhibition; 360,000 tested, 0.19% active; AID 624377; inhibition, % at 16.5 µM; ASAP1-stimulated ARF1 GTP hydrolysis, GDP FP detection; Q9ULH1; in the data active means inhibition above about 25%;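 further: 0% = vehicle with enzyme and substrate and 100% = no enzyme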
LEDGF integ inh: blocks HIV-1 LEDGF/p75-dependent DNA integration; inhibition, % at 3.7 µM; AID 743269; 370,000 tested, 0.64% active; TR-FRET IN-LEDGF/p75 DNA integration, Eu/Cy5;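 active means inhibition above the screen-wide mean plus 3 SD, cut at about 13% in these data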;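 further: signal is the Cy5 over europium emission ratio at 671 and 618 nm; 0% = plate median of compound wells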
CASP6 VEID inh: blocks human caspase-6 cleavage activity. P55212. AID 686996. 350,000 tested, 0.53% active. inhibition, % at 12.5 µM. purified caspase-6, Z-VEID-R110 cleavage fluorescence;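 active means mean inhibition across replicates at least about 35%, with every replicate also reaching that limit, limit read from the data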;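 further: 0% = median of neutral control wells and 100% = no fluorescence left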
Target sequence (P55212 24-179 limits assumed): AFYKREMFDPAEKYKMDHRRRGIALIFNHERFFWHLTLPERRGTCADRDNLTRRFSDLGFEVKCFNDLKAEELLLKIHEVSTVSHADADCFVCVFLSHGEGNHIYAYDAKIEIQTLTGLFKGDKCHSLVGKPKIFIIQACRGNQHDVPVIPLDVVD
Target sequence (P55212 194-293 limits assumed): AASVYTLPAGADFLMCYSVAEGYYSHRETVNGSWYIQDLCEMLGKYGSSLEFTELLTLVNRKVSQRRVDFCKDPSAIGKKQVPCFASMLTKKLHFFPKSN
IN multimer act: activates HIV-1 integrase multimerization in LEDGF counter-screen. TR-FRET HIV-1 integrase multimerization, biochemical. activation, % at 7.7 µM. 2,000 tested, 17% active. shares compounds with LEDGF integ inh; in the data active means activation above about 8.9%
TRFRET interf: optically interferes with TR-FRET readout in LEDGF counter-screen; AID 1053135; 2,000 tested, under 10 active; shares compounds with LEDGF integ inh; TR-FRET optical interference counterscreen, HIV-1 IN multimerization; inhibition, % at 7.7 µM;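 active means inhibition above the mean over all tested compounds plus 3 SD, which no compound reached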;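 further: 0% = integrase with antibodies and DMSO and 100% = antibodies without integrase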
LEDGF integ conf: confirmation of HIV-1 LEDGF/p75-dependent integration inhibitors | 2,000 tested, 36% active | inhibition, % at 3.7 µM | shares compounds with LEDGF integ inh | TR-FRET LEDGF/p75-dependent HIV-1 integration, biochemical; in the data active means inhibition above about 14%
Active calls of the source: *. A selection: hits, their analogues and other compounds. The true share with any hit is near 1.3%.

For C[C@H](CO)N1C[C@H](C)[C@H](CN(C)C(=O)NC2CCCCC2)Oc2c(NS(=O)(=O)c3ccc(Cl)cc3)cccc2C1=O the results were CASP6 VEID inh -4.
Screening COc1ccc(CCNC(=O)CCNC(=O)c2ccc(Cl)cc2)cc1OC returned TDP2 absorb 4, ARFGAP1 inhibitor 14, ASAP1 inh 13, LEDGF integ inh 2 and CASP6 VEID inh -7.
`CCCCCCCCCSc1n[nH]c(N)n1` gave TDP2 absorb -2, ARFGAP1 inhibitor 6, ASAP1 inh 15, LEDGF integ inh 46*, IN multimer act -1, TRFRET interf 2 and LEDGF integ conf -4.
Cc1nc(CSc2nsc(/C=C/N(C)C)c2C#N)cs1 was read as TDP2 absorb -6, ARFGAP1 inhibitor 0, ASAP1 inh -2, LEDGF integ inh 0 and CASP6 VEID inh 26.
Cc1nn(Cc2c(F)c(F)c(F)c(F)c2F)c(C)c1NC(=O)c1ccc(COc2ccc(Cl)cc2Cl)o1 was read as TDP2 absorb 5, ARFGAP1 inhibitor 8, ASAP1 inh -1 and LEDGF integ inh 1.
Screening CC(C)n1c(O)c(N=NC(=O)Cc2csc(N3CCOCC3)n2)c2ccccc21 returned TDP2 absorb 2, ARFGAP1 inhibitor -4, ASAP1 inh 5, LEDGF integ inh 5 and CASP6 VEID inh 0.
For COc1cc2cnc(-c3ccccc3)cc2cc1OC the results were TDP2 absorb 0, ARFGAP1 inhibitor 10, ASAP1 inh -8, LEDGF integ inh 1 and CASP6 VEID inh 3.
Screening O=C(N/N=C/C=C/c1ccco1)c1cccnc1 returned TDP2 absorb -10, ARFGAP1 inhibitor -9, ASAP1 inh -6, LEDGF integ inh 27*, IN multimer act 3, TRFRET interf -13 and LEDGF integ conf 34*.
`c1coc(-c2ccc3nncn3c2)c1` gave TDP2 absorb 13, ARFGAP1 inhibitor -3, ASAP1 inh -7, LEDGF integ inh 57*, CASP6 VEID inh -1, IN multimer act 23*, TRFRET interf -116 and LEDGF integ conf 73*.
O=C(Cc1cccs1)N/N=C/C=C/c1ccco1 was read as TDP2 absorb 8, ARFGAP1 inhibitor 2, ASAP1 inh 1, LEDGF integ inh 17*, CASP6 VEID inh 38*, IN multimer act 8, TRFRET interf -28 and LEDGF integ conf 31*.
For CNC(=O)CSc1nc2ccccc2c(=O)n1-c1cc(OC)ccc1OC the results were TDP2 absorb -5, ARFGAP1 inhibitor 4, ASAP1 inh 1, LEDGF integ inh 18*, CASP6 VEID inh 2, IN multimer act -2, TRFRET interf 12 and LEDGF integ conf -9.
`COc1ccc(C(=O)N2CCC(C(=O)c3ccc(F)cc3)CC2)cc1` gave TDP2 absorb -12, ARFGAP1 inhibitor 1, ASAP1 inh 5, LEDGF integ inh 80*, IN multimer act 0, TRFRET interf 1 and LEDGF integ conf -4.
CCOC(=O)c1[nH]cnc1C(=O)O was read as TDP2 absorb 2, ARFGAP1 inhibitor -3, ASAP1 inh 1 and LEDGF integ inh 0.
`CCCNC(=O)[C@@H]1[C@@H](CO)[C@@H]2Cn3c(ccc(-c4ccncc4)c3=O)[C@@H]2N1C(=O)c1ccccc1F` gave CASP6 VEID inh 2.
For COc1ccc(-c2c(Cc3ccccc3)nc(NC(=O)c3ccccc3F)n2C)cc1 the results were TDP2 absorb 2, LEDGF integ inh 20*, IN multimer act 2, TRFRET interf -10 and LEDGF integ conf 17*.
Screening COc1ccc(Cl)cc1Nc1nc(NCCO)nc(N2CCCC2)n1 returned TDP2 absorb 4, ARFGAP1 inhibitor 5, ASAP1 inh -1, LEDGF integ inh 24*, CASP6 VEID inh -2, IN multimer act 2, TRFRET interf -7 and LEDGF integ conf -1.
`Cc1ccc(S(=O)(=O)N2CCCC2)cc1C(=O)N1CCN(Cc2ccccc2)CC1` gave TDP2 absorb -2, ARFGAP1 inhibitor 14, ASAP1 inh -5, LEDGF integ inh 22*, CASP6 VEID inh -1, IN multimer act 0, TRFRET interf 2 and LEDGF integ conf 0.
For COC(=O)N/N=C\c1c(C)[nH]n(-c2ccccc2)c1=O the results were TDP2 absorb 12, ARFGAP1 inhibitor 0, ASAP1 inh 0, LEDGF integ inh -3 and CASP6 VEID inh -2.
For COc1ccc(NC(=O)[C@@H]2CCCN2C(=O)[C@@H]2Cc3ccccc3CN2C(=O)OC(C)(C)C)cc1 the results were TDP2 absorb -22, ARFGAP1 inhibitor -5, ASAP1 inh -1, LEDGF integ inh -4 and CASP6 VEID inh 3.
For CCCCCCCCSc1n[nH]c(N)n1 the results were TDP2 absorb 6, ARFGAP1 inhibitor -5, ASAP1 inh -3, LEDGF integ inh 4 and CASP6 VEID inh -1.
For Cc1[nH]n(-c2ccccc2)c(=O)c1C(=O)c1ccccc1 the results were TDP2 absorb 4, ARFGAP1 inhibitor 8, ASAP1 inh -14, LEDGF integ inh -1 and CASP6 VEID inh 0.
For Cc1cccc(N(CC(=O)N2CCN(c3ccccc3F)CC2)S(C)(=O)=O)c1 the results were TDP2 absorb -3, ARFGAP1 inhibitor -6, ASAP1 inh 9, LEDGF integ inh 2 and CASP6 VEID inh 1.
CC(C)C1Nc2ccc(C(=O)O)cc2C2C=CCC21 (stereo unspecified) was read as TDP2 absorb 14, ARFGAP1 inhibitor 1, ASAP1 inh -12, LEDGF integ inh 17*, CASP6 VEID inh 10, IN multimer act 5, TRFRET interf -27 and LEDGF integ conf 24*.
Clc1cc(Cl)cc(CSc2nnc(-c3sccc3-n3cccc3)o2)c1 was read as TDP2 absorb 5, ARFGAP1 inhibitor 14, ASAP1 inh -10 and LEDGF integ inh 1.
CC1(OC(=O)c2ccc(Cl)nc2)C(=O)C=C2C=C3CCCN3C=C2C1=O (stereo unspecified) was read as TDP2 absorb 11, ARFGAP1 inhibitor -5, ASAP1 inh -11, LEDGF integ inh 18*, CASP6 VEID inh 27, IN multimer act 8, TRFRET interf -42 and LEDGF integ conf 42*.
